# In ChEMBL document CHEMBL1909594, “Synthesis of polyfunctionalized piperidone oxime ethers and their cytotoxicity on HeLa cells” (Bioorg Med Chem Lett, 2011):
# The source made the active and inactive calls. The calls are words filed in the database; no cut-off is given here.
# Legend:
# [1] = system: HeLa; assay: cells; type: functional, cell-based; conditions: Homo sapiens, 24 h
# [2] = system: HeLa; assay: Induction of apoptosis in human HeLa cells assessed as fragmentation of nucleus at 25 uM after 24 hrs using Hoechst staining method; type: functional, cell-based
# Method in brief: (§1)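 HeLa cells at 1 × 10⁴ cells/well in 96-well plates, in three replicates, were treated and incubated overnight at 37 °C. Cells were washed twice with PBS and fixed in 4% paraformaldehyde in PBS for one day. They were stained with 1 µg/mL Hoechst 33342 for 20 min at room temperature. Nuclei were imaged by fluorescence microscopy at 360/470 nm excitation/emission.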
# [3] = system: HeLa; assay: Induction of apoptosis in human HeLa cells assessed as cytoplasm content release at 25 uM after 24 hrs using Hoechst staining method; type: functional, cell-based; conditions: in the assay text read “by phase contrast microscopy” for “using Hoechst staining method”
# Method in brief: (§2)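 HeLa cells (ATCC) were grown in DMEM with 10% heat-inactivated FBS plus penicillin/streptomycin at 37 °C under 5% CO₂. Cells at 1 × 10⁵/well were exposed to compound for 24 h. Morphology changes were then examined by phase-contrast light microscopy against untreated cells.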
# [4] = system: HeLa; assay: Induction of apoptosis in human HeLa cells assessed as chromosomal condensation at 25 uM after 24 hrs using Hoechst staining method; type: functional, cell-based
# Method in brief: as §1
# [5] = system: HeLa; assay: Induction of apoptosis in human HeLa cells assessed as cell membrane rupture at 25 uM after 24 hrs using Hoechst staining method; type: functional, cell-based; conditions: in the assay text read “by phase contrast microscopy” for “using Hoechst staining method”
# Method in brief: as §2
# [6] = system: HeLa; assay: Induction of apoptosis in human HeLa cells assessed as formation of apoptotic bodies at 25 uM after 24 hrs using Hoechst staining method; type: functional, cell-based
# Method in brief: as §1
# [7] = system: HeLa; assay: Ratio of camptothecin IC50 to compound IC50 for human HeLa cells; type: functional
# [8] = system: HeLa; assay: Induction of apoptosis in human HeLa cells assessed as margination of chromation into horseshoe shaped structure at 25 uM after 24 hrs using Hoechst staining method; type: functional, cell-based
# Method in brief: as §1
# [9] = system: HeLa; assay: Induction of apoptosis in human HeLa cells assessed as deformed nucleus/cytoplasm consistency at 25 uM after 24 hrs using Hoechst staining method; type: functional, cell-based
# Method in brief: as §1
# [10] = system: HeLa; assay: Induction of apoptosis in human HeLa cells assessed as chromosomal fragmentation at 25 uM after 24 hrs using Hoechst staining method; type: functional, cell-based
# Method in brief: as §1
# [11] = system: HeLa; assay: Induction of apoptosis in human HeLa cells assessed as blebbing of cellular membrane at 25 uM after 24 hrs using Hoechst staining method; type: functional, cell-based; conditions: in the assay text read “by phase contrast microscopy” for “using Hoechst staining method”
# Method in brief: as §2
SMILES,IC50 [1] [µM],further results
CO/N=C1\C[C@@H](c2ccc(C)cc2)N(C)[C@@H](c2ccc(C)cc2)[C@@H]1C,47.7,–
CO/N=C1\C[C@@H](c2cccc(F)c2)N[C@@H](c2cccc(F)c2)[C@@H]1C,38.4,–
CO/N=C1\C[C@@H](c2ccccc2)N[C@@H](c2ccccc2)[C@@H]1C (relative stereo),113,–
CO/N=C1/[C@@H](C)[C@H](c2ccc(C(C)C)cc2)N[C@H](c2ccc(C(C)C)cc2)[C@H]1C,51,–
CO/N=C1\C[C@@H](c2ccc(Cl)cc2)N(C)[C@@H](c2ccc(Cl)cc2)[C@@H]1C,36.3,–
CC[C@@H]1/C(=N/OC)C[C@@H](c2ccccc2)N(C)[C@H]1c1ccccc1,41.7,–
CO/N=C1/[C@@H](C)[C@H](c2ccc(C)cc2)N[C@H](c2ccc(C)cc2)[C@H]1C,54.9,–
CCOc1ccc([C@H]2N[C@@H](c3ccc(OCC)cc3)[C@H](C)/C(=N/OC)[C@@H]2C)cc1,98,–
CO/N=C1\C[C@@H](c2ccccc2)N[C@@H](c2ccccc2)[C@@H]1C(C)C,49.5,–
CC[C@@]1(O)C(=O)OCc2c1cc1n(c2=O)Cc2cc3ccccc3nc2-1 [CAMPTOTHECIN],8.93,–
CO/N=C1\C[C@@H](c2ccc(Br)cc2)N[C@@H](c2ccc(Br)cc2)[C@@H]1C (relative stereo),25,Activity [2]: Active; Activity [3]: Active; Activity [4]: Active; Activity [5]: Active; Activity [6]: Active; Ratio IC50 [7]: 3; Activity [8]: Active; Activity [9]: Active; Activity [10]: Active; Activity [11]: Active
CO/N=C1\C[C@@H](c2ccccc2)N[C@@H](c2ccccc2)C1 (relative stereo),121,–
COc1cc([C@@H]2c3cc4c(cc3[C@@H](O[C@@H]3O[C@@H]5CO[C@@H](C)O[C@H]5[C@H](O)[C@H]3O)[C@H]3COC(=O)[C@H]23)OCO4)cc(OC)c1O [ETOPOSIDE],23.3,–

# Continued by falling IC50 [1], values first:
IC50 [1] [µM],SMILES,further results
154,CO/N=C1\C[C@@H](c2ccc(OC)cc2)N[C@@H](c2ccc(OC)cc2)[C@@H]1C,–
93.9,CO/N=C1/[C@@H](C)[C@H](c2ccc(OC)cc2)N[C@H](c2ccc(OC)cc2)[C@H]1C,–
81.6,CO/N=C1\C[C@@H](c2ccc(C)cc2)N[C@@H](c2ccc(C)cc2)[C@@H]1C,–
80.6,CO/N=C1\C[C@@H](c2ccc(OC)cc2)N(C)[C@@H](c2ccc(OC)cc2)[C@@H]1C,–
57.3,CC[C@@H]1/C(=N/OC)C[C@@H](c2ccccc2)N[C@H]1c1ccccc1,–
49.2,CO/N=C1\C[C@@H](c2ccc(F)cc2)N[C@@H](c2ccc(F)cc2)[C@@H]1C,–
49,CO/N=C1\C[C@@H](c2ccc(Cl)cc2)N[C@@H](c2ccc(Cl)cc2)[C@@H]1C (relative stereo),–
40.7,CO/N=C1\C[C@@H](c2ccc(F)cc2)N(C)[C@@H](c2ccc(F)cc2)[C@@H]1C,–
37.9,CO/N=C1/[C@@H](C)[C@H](c2cccc(F)c2)N[C@H](c2cccc(F)c2)[C@H]1C,–
